High-throughput results from PubChem BioAssay.
Shown are actives, neighbours in structure and some others; about 5.5% of the full set was active somewhere.
WT yeast gro inh: growth inhibition of WT yeast, mitochondrial fusion screen; mitochondrial fusion phenotypic screen, WT strain; inhibition, % at 10 µM; actives 2.1% (n = 190,000); in the data active = inhibition above about 58%; tested in S. cerevisiae
Yeast life ext: yeast lifespan extension; S. cerevisiae growth with nicotinamide, OD615; deaD strain in restrictive glucose medium; inhibition of the nicotinamide effect, % at 10 µM; actives 0.68% (n = 130,000); AID 775;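 active = inhibition above a set limit, placed 3 SD over the median of all compounds, cut at about 26% in these data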;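 note: 0% = nicotinamide-treated wells and 100% = cells grown without nicotinamide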
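Measured by: optical density (absorbance) at 615 nm; System: modified budding yeast, DeaD strain; Medium: restrictive CSMM-D dextrose medium; Timing: 4 h preincubation then 48 h treatment at 30 °C.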
RAM network inh: blocks the yeast RAM network; actives 1.8% (n = 190,000); inhibition, % at 50 µM; S. cerevisiae dse1pr::URA3 reporter, 5-FOA growth OD615, 2 d; analog-sensitive cbk1-as2 kinase mutant strain; AID 868;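 active = inhibition above a set limit, 3 SD over mean compound inhibition, cut at about 8.4% in these data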;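 note: 0% = DMSO-only wells with no growth and 100% = 10 µM 1-NA-PP1 full growth; inhibition rescues growth on 5-FOA so higher OD means more RAM inhibition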
Yeast growth inh: chemicals that inhibit yeast BB579 growth in restrictive medium (lifespan-shortening candidates); S. cerevisiae BB579 growth, OD615, 48 h; AID 804; inhibition, % at 10 µM; actives 0.51% (n = 140,000);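 active = inhibition above a set limit, 3 SD over the mean compound inhibition, cut at about 44% in these data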
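Detection: OD615 turbidity measurement; Material: Saccharomyces cerevisiae DeaD strain BB579, replicative lifespan model yeast; Timing: 48 h exposure, 30 °C; Doses: single 10 µM dose; Medium: CSMM-D restrictive synthetic medium containing dextrose (glucose); Controls: amphotericin B at 10 µg/mL as positive control.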
Cl transport mod: modulates chloride dependent transport by human KCC2; B-score of Tl+ flux slope (higher = more flux/activation; lower = inhibition) at 10 µM; KCC2 cells, thallium flux FluoZin-2 fluorescence; actives 2.2% (n = 190,000); Q9H2X9;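 active = thallium flux slope and its plate-corrected score both differing from the plate sample mean at a set confidence after two filtering rounds, in either direction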;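 note: slope of fluorescence scaled to starting intensity during 10 to 20 s after thallium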
Starred values were filed as active, the others as inactive; / = not tested or not shown.

SMILES	WT yeast gro inh	Yeast life ext	RAM network inh	Yeast growth inh	Cl transport mod
COc1ccc(OC)c2c(C)c(C)[nH]c12	/	/	/	/	1.6
CC1=NN(c2ccccc2)C(=O)/C1=C/c1cc2cc(C)ccc2nc1N1CCCCC1	71*	1	1	-12	/
CC(=O)Nc1ccc(C(=O)OCc2ccccc2Br)cc1	76*	/	8.8*	/	1.4
O=[N+]([O-])c1cccc(/C=N/n2cnnc2)c1O	-12	-9	-1	76*	0.56
O=C(c1ccc2ccccc2c1)C1CCCN(C(=O)c2noc3c2CCCC3)C1 (configuration not stated)	23	/	5	/	-1.6
COc1ccc(S(=O)(=O)n2[nH]c(=O)c(CCO)c2C)c([N+](=O)[O-])c1	5	/	1	/	0.39
COc1ccccc1N1CCN(c2ncnc3c2oc2ccccc23)CC1	61*	-20	1	4	/
Cc1ccc(C(C)C)c(Oc2nnnn2-c2ccccc2)c1	66*	-5	0	-27	-0.019
O=S(=O)(Cc1ccccc1)c1cnc2ccccc2n1	-30	5	1	-19	/
Cn1c(=O)[nH]c(=O)c2c1nc(N1CCCCC1)n2CC(O)CN1CCCCC1 (configuration not stated)	20	45*	2	2	-0.12
O=C(Oc1ccc(Br)cc1C(=S)N1CCCC1)c1ccccc1Cl	51	-7	8	-10	/
Cc1ccccc1-c1noc(C23CC4CC(CC(C4)C2)C3)n1	81*	-9	2	-13	/
COc1ccc(C2(O)CCN(CC(=O)Nc3nc(-c4ccccc4)cs3)CC2)cc1	35	/	0	/	-0.93
COc1ccc(COC(=O)Nc2cn(C)nc2C(F)(F)F)cc1	6	/	0	/	0.92
Cc1c(Br)cccc1NC(=O)c1sccc1-n1cccc1	-4	-6	3	-54	0.0079
COC(=O)CSc1nnc(CNC(=O)c2ccc(OC)c(OC)c2)n1C	-2	/	0	/	/
Cc1oc(S(=O)(=O)N2CCOCC2)cc1C(=O)Nc1ccc(Cl)cc1	/	/	/	/	1.3
CC#CC[N+](C)(C)CCCCCCCCCCCC	83*	-9	-1	42	1.3
O=C(Nc1nc(-c2cc3ccccc3o2)cs1)c1ccc(S(=O)(=O)N2CCCC2)cc1	-1	5	3	-39	-0.39
CC1(C)Cc2c(sc(NC(=O)C3CC(Cl)=CCC3C(=O)O)c2C#N)CO1 (configuration not stated)	-2	/	4	/	/
Nn1cnnc1N/N=C/c1cc(Br)cc(Br)c1O	-1	2	9.6*	-1	/
CC1(C)NC(=O)N(CC(O)Cn2nnc3ccccc32)C1=O (configuration not stated)	-10	-4	0	-26	/
C/C(=N\N1CCN(C2c3ccccc3-c3ccccc32)CC1)c1ccncc1	29	-22	0	-3	0.38
CCOC(=O)c1sc2ncc([N+](=O)[O-])cc2c1N	/	/	/	/	0.091
O=C(Nc1ccccn1)c1sc2cccc(F)c2c1Cl	-14	/	4	/	0.31
SMILES	WT yeast gro inh	Yeast life ext	RAM network inh	Yeast growth inh	Cl transport mod
COc1ccc(C(=O)C(OC(=O)c2ccccc2)c2ccccc2)cc1 (configuration not stated)	21	-3	10*	-5	-0.51
O=C(NC(=S)Nc1ccccc1N1CCCC1)c1ccccc1[N+](=O)[O-]	43	-4	0	-18	16*
O=C(NC1C2CC3CC(C2)CC1C3)C1CC1 (configuration not stated)	-12	-1	0	10	0.82
c1ccc2c(-c3cn4ccccc4n3)c[nH]c2c1	1	/	2	/	-1
Cc1ccc(OCC(=O)Nc2ccccc2N2CCCC2)c(C)c1	66*	/	-1	/	-0.44
Cc1ccc(NC(=S)c2nc3ccccc3[nH]2)cc1	55	-10	7	-6	33*
COc1ccccc1-c1nnc(SCC(=O)NCc2c(C)c(Cl)cc(C(C)C)c2O)o1	78*	-10	5	-38	0.31
COc1ccc(-c2cnn3c(N)c(S(=O)(=O)C(C)(C)C)cnc23)cc1	12	30*	0	-2	-0.82
c1ccc2c(c1)[nH]c1c(N3CCCC3)ncnc12	69*	-20	0	-4	0.01
COc1ccccc1N1CCN(C(=O)c2ccc3c(Cl)c4c(nc3c2)CCCC4)CC1	47	28*	0	13	-2.6
O=C(COC(=O)c1ccc([N+](=O)[O-])s1)Nc1ncc(C(F)(F)F)cc1Cl	82*	7	-1	-22	0.39
C=CCN(CC=C)C(=S)NC(=O)c1ccc(-c2ccccc2)cc1	66*	-14	0	-2	31*
O=S(=O)(Nc1cccc2c1CCCC2)c1ccc(Cl)cc1	34	21	9.2*	-21	-0.54
CC(C)CC(=O)Nc1nnc(CSCc2ccc(F)cc2)s1	/	/	/	/	-0.62
Cn1c(CCCCCN)nc2ccccc21	8	30*	2	-1	0.19
CC1=NOC(=O)/C1=C/c1ccc(-c2ccc(Cl)cc2)o1	75*	-7	3	92*	/
CN1OC(c2ccccc2)=C(CO)C1c1ccccc1 (configuration not stated)	-19	51*	1	-34	0.84
CCN(CC)C(=S)SCC(=O)Nc1nc(=O)c2ccccc2s1	-10	1	4	-12	16*
COc1cc(C(=O)NC(=S)N(CCc2ccccc2)CCc2ccccc2)cc(OC)c1OC	48	4	5	-1	73*
CCNc1nc(NC(C)C)nc(SCCOC(=O)c2ccccc2)n1	29	-1	1	-16	-3.1
Cc1ccccc1NC(=O)C(=Cc1ccc(C(=O)O)cc1)C(=O)Nc1ccccc1C	-12	/	11*	/	-0.28
CCOc1ccc(C2C(C(C)=O)=C(O)C(=O)N2CCc2c[nH]c3ccccc23)cc1 (configuration not stated)	-15	/	5	/	0.62
O=C(Nc1cccc(Cl)c1Cl)c1cc(S(=O)(=O)NCCc2ccccc2)ccc1F	7	8	9.4*	-64	-1.2
COc1ccc(-c2noc(N(C)CC(=O)Nc3cccc(C(F)(F)F)c3)n2)cc1	65*	2	10*	-18	0.38
CCCc1ccc(Oc2c(-c3ccc(O)c(C)c3O)n[nH]c2C)cc1	90*	-15	9.1*	99*	0.00072
COc1cccc(NC(=O)Cn2cnc3sc(C)c(S(=O)(=O)N4CCCCC4)c3c2=O)c1	2	-8	4	-22	-0.23
O=C1N(Cc2cccc(Cl)c2)C[C@@H]2C[C@@H](c3cccc4cccnc34)N3CCC[C@@]123	15	/	0	/	-1
C/C(=N\N=C(/N)SC1CC(=O)N(c2ccc(Br)cc2)C1=O)c1cccs1 (configuration not stated)	65*	-16	4	-40	0.024
Cc1ccc(CNCC(O)(c2ccccc2)c2ccc(Cl)cc2)cc1 (configuration not stated)	69*	/	1	/	0.49
